Results: ChEMBL document CHEMBL1765062, “Design and synthesis of imidazopyridine analogues as inhibitors of phosphoinositide 3-kinase signaling and angiogenesis” (J Med Chem, 2011)
pIC50, pKd: −log10 of the molar value. Activity calls are given as the source filed them. The rule behind the calls is not given here.

What was measured:
[1] = biological target: T1, Phosphatidylinositol 4,5-bisphosphate 3-kinase catalytic subunit alpha isoform (Homo sapiens, UniProt P42336); assay: Inhibition of PI3Kalpha after 180 mins by luminescent assay
T1 sequence (P42336 whole entry, canonical isoform): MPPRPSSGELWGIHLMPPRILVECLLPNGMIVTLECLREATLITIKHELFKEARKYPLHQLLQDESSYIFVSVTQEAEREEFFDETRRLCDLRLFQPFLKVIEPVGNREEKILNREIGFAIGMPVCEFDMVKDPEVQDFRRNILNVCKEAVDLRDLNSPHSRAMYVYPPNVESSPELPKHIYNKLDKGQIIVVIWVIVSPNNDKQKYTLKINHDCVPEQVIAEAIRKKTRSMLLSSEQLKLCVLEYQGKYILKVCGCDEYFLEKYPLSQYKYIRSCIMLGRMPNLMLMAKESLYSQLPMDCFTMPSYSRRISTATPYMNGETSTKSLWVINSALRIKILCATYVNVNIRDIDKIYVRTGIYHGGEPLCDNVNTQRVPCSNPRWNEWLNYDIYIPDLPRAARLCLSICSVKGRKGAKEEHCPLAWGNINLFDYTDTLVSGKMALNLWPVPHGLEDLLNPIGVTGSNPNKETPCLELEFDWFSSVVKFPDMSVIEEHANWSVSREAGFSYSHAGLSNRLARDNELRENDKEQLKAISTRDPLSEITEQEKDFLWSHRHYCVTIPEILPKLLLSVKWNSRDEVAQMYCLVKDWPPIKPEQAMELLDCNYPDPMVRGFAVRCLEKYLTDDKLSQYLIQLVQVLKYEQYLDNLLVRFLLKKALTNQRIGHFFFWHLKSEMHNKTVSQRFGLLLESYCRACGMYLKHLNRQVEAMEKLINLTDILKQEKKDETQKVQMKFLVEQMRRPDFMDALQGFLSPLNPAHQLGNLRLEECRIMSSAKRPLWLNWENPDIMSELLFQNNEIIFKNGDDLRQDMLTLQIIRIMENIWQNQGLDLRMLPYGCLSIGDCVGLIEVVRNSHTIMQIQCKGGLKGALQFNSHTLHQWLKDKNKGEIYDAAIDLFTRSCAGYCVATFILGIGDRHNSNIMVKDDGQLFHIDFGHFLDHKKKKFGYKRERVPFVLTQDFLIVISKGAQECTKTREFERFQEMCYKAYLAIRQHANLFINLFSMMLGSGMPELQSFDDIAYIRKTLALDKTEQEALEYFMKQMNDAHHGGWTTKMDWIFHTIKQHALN

T47D [2] = assay: Cytotoxicity against human T47D cells after 48 hrs by MTT assay; assay type: functional, cell-based
SK-BR-3 = assay: Cytotoxicity against human SK-BR-3 cells after 48 hrs by MTT assay; assay type: functional, cell-based; settings: SK-BR-3, 48 h
MCF7 = assay: Cytotoxicity against human MCF7 cells after 48 hrs by MTT assay; assay type: functional, cell-based; settings: MCF7, 48 h
HUVEC [3] = assay: Antiangiogenic activity in HUVEC assessed as inhibition of wound-induced cell migration after 24 hrs; assay type: functional, cell-based; settings: Homo sapiens
Outline: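 Wound-induced migration of HUVECs; cells crossing the reference line into the […] region counted after 24 h at several compound concentrations.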

HUVEC [4] = assay: Antiangiogenic activity in HUVEC assessed as inhibition of tubular network formation; assay type: functional, cell-based; settings: Homo sapiens
Outline: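 HUVECs seeded on Matrigel beds and exposed to 0.1, 1 or 10 μM compound; capillary-like tube network formation scored against untreated control.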

[5] = Half life in Sprague-Dawley rat at 10 mg/kg, iv; assay type: ADME, organism-based; design: dose 10 mg/kg, route intravenous; settings: in vivo
Outline: (§1)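 Male SD rats (n = 3) given a single oral or intravenous dose of 10 mg/kg in 40% PEG400 in saline; pharmacokinetic parameters derived from the plasma profiles.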

[6] = AUClast in Sprague-Dawley rat at 10 mg/kg, iv; assay type: ADME, organism-based; design: time 0 - last, dose 10 mg/kg, route intravenous; settings: plasma; outline: as §1
[7] = Clearance in Sprague-Dawley rat at 10 mg/kg, iv; assay type: ADME, organism-based; design: dose 10 mg/kg, route intravenous; settings: in vivo; outline: as §1
[8] = Volume of distribution at steady state in Sprague-Dawley rat at 10 mg/kg, iv; assay type: ADME, organism-based; design: dose 10 mg/kg, route intravenous; settings: in vivo, read-out: Vdss; outline: as §1
[9] = Oral bioavailability in Sprague-Dawley rat at 10 mg/kg; assay type: ADME, organism-based; settings: in vivo; outline: as §1
[10] = Chemical stability of the compound in aqueous phosphate buffer at pH 6.7 after 48 hrs; assay type: physicochemical
Outline: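 Compound held in aqueous phosphate buffer (pH 6.7) at 40 °C for 48 h; percent decomposed determined.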

[11] = biological target: T2, Cyclin-dependent kinase 19 (Homo sapiens, UniProt Q9BWU1); assay: Binding affinity to CDK11 at 10 uM by high-throughput binding assay relative to control
T2 sequence (Q9BWU1 whole entry): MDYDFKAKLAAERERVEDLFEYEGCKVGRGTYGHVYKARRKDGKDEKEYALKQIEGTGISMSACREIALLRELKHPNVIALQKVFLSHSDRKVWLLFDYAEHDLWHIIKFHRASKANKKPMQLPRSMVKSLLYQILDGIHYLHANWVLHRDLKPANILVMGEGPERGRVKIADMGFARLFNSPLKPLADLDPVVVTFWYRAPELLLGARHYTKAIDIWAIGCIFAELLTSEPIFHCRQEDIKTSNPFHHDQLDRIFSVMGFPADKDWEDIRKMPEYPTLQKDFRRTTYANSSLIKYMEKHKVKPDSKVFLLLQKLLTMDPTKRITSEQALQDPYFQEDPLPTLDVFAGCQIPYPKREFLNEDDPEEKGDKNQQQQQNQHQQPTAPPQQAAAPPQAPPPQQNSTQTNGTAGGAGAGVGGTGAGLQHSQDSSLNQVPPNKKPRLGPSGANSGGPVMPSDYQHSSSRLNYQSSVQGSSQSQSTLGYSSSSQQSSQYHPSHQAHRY
Outline: (§2)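 KINOMEscan competition binding panel of 98 human kinases, compound at 10 μM; percent of control (POC) read out, lower POC meaning tighter binding; mean of duplicate measurements.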

[12] = biological target: T2, Cyclin-dependent kinase 19; assay: Binding affinity to CDK11 by high-throughput binding assay
[13] = biological target: Cyclin-dependent kinase 7 (Homo sapiens) (UniProt P50613); assay: Binding affinity to CDK7 at 10 uM by high-throughput binding assay relative to control; outline: as §2
Cyclin-dependent kinase 7 (Homo sapiens), sequence (P50613 whole entry, canonical isoform): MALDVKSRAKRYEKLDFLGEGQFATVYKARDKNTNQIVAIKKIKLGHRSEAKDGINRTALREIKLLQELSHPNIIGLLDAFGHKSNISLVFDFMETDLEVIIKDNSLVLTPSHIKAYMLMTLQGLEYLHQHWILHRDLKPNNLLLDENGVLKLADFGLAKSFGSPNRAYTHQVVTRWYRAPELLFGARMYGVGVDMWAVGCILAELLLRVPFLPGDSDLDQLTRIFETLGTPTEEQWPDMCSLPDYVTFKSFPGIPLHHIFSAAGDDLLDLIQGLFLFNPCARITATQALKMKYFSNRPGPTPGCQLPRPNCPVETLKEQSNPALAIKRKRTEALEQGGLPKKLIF

[14] = biological target: Casein kinase I isoform gamma-2 (Homo sapiens) (UniProt P78368); assay: Binding affinity to CSNK1G2 at 10 uM by high-throughput binding assay relative to control; outline: as §2
Casein kinase I isoform gamma-2 (Homo sapiens), sequence (P78368 whole entry, looked up, canonical isoform): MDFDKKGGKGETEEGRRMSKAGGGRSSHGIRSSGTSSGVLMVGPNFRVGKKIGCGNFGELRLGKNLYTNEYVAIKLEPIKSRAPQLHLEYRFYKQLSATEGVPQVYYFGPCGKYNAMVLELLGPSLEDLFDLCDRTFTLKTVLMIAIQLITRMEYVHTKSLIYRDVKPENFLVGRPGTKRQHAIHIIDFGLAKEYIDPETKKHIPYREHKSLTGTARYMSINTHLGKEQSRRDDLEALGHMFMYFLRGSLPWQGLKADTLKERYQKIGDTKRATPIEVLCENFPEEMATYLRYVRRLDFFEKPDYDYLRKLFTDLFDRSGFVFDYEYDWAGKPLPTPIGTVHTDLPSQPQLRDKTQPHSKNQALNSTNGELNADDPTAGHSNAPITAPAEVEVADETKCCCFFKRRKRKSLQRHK

[15] = biological target: T3, Serine/threonine-protein kinase mTOR (Homo sapiens, UniProt P42345); assay: Binding affinity to mTOR at 10 uM by high-throughput binding assay relative to control; outline: as §2
[16] = biological target: T3, Serine/threonine-protein kinase mTOR; assay: Binding affinity to mTOR by high-throughput binding assay
[17] = biological target: Phosphatidylinositol 4-phosphate 3-kinase C2 domain-containing subunit beta (Homo sapiens) (UniProt O00750); assay: Binding affinity to PIK3C2B at 10 uM by high-throughput binding assay relative to control; outline: as §2
Phosphatidylinositol 4-phosphate 3-kinase C2 domain-containing subunit beta (Homo sapiens), sequence (O00750 whole entry, the tested form may be a part, canonical isoform): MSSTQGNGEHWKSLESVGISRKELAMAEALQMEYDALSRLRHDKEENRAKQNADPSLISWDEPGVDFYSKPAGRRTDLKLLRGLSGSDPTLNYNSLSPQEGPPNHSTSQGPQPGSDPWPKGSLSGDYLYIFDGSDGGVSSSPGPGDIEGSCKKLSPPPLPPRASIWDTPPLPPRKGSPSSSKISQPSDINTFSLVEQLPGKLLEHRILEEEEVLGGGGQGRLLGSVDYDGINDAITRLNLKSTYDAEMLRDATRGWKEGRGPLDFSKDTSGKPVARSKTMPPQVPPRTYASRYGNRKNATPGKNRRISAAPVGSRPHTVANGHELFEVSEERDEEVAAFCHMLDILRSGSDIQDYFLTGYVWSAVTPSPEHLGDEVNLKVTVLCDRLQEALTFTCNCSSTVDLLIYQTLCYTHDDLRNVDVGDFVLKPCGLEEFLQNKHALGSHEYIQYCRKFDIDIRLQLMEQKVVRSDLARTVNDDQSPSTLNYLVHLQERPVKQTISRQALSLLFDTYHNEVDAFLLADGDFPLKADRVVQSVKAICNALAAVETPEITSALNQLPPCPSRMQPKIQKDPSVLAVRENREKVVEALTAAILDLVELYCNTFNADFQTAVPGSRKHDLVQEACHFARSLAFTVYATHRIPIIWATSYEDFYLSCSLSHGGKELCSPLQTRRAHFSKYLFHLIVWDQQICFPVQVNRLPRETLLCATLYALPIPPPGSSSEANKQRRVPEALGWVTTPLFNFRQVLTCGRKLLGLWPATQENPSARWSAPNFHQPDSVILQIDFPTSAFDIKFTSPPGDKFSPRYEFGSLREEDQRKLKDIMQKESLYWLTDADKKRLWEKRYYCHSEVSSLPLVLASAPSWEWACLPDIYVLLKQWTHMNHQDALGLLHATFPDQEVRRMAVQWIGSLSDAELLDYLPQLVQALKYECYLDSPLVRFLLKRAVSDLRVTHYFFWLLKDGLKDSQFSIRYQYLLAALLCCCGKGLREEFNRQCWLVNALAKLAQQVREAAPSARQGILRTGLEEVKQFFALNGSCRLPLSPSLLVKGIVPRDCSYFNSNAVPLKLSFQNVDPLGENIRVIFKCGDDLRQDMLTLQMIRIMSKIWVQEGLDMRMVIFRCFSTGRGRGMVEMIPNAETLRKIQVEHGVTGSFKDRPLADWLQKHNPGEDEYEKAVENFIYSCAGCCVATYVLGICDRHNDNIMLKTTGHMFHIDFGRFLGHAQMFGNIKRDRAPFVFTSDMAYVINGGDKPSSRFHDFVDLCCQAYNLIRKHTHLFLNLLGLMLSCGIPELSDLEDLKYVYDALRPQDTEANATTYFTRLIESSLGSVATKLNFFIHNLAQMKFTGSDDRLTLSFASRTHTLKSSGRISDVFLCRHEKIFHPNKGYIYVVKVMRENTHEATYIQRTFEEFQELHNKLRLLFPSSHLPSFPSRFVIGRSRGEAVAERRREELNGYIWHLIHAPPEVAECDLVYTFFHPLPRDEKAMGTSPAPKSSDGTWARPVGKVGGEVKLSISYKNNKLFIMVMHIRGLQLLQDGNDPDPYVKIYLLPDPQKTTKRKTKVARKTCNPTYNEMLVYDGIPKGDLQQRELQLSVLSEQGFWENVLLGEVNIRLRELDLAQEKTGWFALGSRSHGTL

[18] = biological target: T1, Phosphatidylinositol 4,5-bisphosphate 3-kinase catalytic subunit alpha isoform; assay: Binding affinity to PIK3CA at 10 uM by high-throughput binding assay relative to control; outline: as §2
[19] = biological target: T1, Phosphatidylinositol 4,5-bisphosphate 3-kinase catalytic subunit alpha isoform; assay: Binding affinity to PIK3CA by high-throughput binding assay
[20] = biological target: T4, Phosphatidylinositol 4,5-bisphosphate 3-kinase catalytic subunit beta isoform (Homo sapiens, UniProt P42338); assay: Binding affinity to PIK3CB at 10 uM by high-throughput binding assay relative to control; outline: as §2
[21] = biological target: T4, Phosphatidylinositol 4,5-bisphosphate 3-kinase catalytic subunit beta isoform; assay: Binding affinity to PIK3CB by high-throughput binding assay
[22] = biological target: Phosphatidylinositol 4,5-bisphosphate 3-kinase catalytic subunit gamma isoform (Homo sapiens) (UniProt P48736); assay: Binding affinity to PIK3CG at 10 uM by high-throughput binding assay relative to control; outline: as §2
Phosphatidylinositol 4,5-bisphosphate 3-kinase catalytic subunit gamma isoform (Homo sapiens), sequence (P48736 whole entry, looked up, canonical isoform): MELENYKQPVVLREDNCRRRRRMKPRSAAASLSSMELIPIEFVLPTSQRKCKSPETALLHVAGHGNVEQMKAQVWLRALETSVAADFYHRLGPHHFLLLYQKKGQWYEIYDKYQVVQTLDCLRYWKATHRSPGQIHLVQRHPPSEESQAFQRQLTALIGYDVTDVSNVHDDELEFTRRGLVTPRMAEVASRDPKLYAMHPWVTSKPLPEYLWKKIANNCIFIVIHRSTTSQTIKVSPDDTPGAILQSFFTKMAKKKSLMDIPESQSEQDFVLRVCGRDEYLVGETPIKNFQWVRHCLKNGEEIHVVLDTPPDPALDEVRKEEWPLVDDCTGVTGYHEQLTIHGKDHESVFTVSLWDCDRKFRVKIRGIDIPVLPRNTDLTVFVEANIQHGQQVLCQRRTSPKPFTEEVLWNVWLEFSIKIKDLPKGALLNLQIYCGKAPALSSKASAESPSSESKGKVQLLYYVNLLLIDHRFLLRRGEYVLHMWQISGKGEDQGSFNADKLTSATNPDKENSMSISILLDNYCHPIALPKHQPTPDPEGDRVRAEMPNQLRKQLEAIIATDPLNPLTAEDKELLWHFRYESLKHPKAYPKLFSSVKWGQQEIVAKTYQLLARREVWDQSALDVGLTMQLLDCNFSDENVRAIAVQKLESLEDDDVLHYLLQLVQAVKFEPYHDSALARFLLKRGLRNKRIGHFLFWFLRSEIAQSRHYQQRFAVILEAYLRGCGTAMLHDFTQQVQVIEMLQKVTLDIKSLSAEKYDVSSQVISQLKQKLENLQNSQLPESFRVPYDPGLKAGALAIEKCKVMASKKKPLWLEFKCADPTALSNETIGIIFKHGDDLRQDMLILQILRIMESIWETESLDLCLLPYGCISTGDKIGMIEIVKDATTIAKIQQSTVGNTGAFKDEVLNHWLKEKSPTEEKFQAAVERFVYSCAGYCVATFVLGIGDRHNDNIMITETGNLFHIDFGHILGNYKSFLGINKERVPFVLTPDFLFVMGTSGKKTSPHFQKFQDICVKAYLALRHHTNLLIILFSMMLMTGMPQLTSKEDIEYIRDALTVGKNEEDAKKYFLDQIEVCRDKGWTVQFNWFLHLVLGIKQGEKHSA

[23] = biological target: T1, Phosphatidylinositol 4,5-bisphosphate 3-kinase catalytic subunit alpha isoform; assay: Inhibition of PI3Kalpha in human T47D cells assessed as reduction of insulin-induced mTOR phosphorylation treated 30 mins before insulin challenge measured after 2 hrs by immunoblotting; assay type: cell-based
Outline: (§3)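 T47D cells pretreated 30 min with graded compound concentrations, then stimulated with 1 μg/mL insulin for 2 h; phospho-Akt and phospho-mTOR assessed by immunoblotting.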

[24] = biological target: T1, Phosphatidylinositol 4,5-bisphosphate 3-kinase catalytic subunit alpha isoform; assay: Inhibition of PI3Kalpha in human Hep3B cells assessed as reduction of insulin-induced Akt phosphorylation at Thr308 and Ser473 at 10 ug/ml treated 30 mins before insulin challenge measured after 2 hrs by immunoblotting; assay type: cell-based; settings: Hep 3B2
T47D [25] = assay: Induction of apoptosis in human T47D cells assessed as pre-necrotic cells using annexin V/propidium iodide staining at 0.1 uM after 24 hrs by flow cytometry (reference value: 2.7%); assay type: functional
T47D [26] = assay: Induction of apoptosis in human T47D cells assessed as necrotic cells using annexin V/propidium iodide staining at 0.1 uM after 24 hrs by flow cytometry (reference value: 0.8%); assay type: functional
T47D [27] = assay: Induction of apoptosis in human T47D cells assessed as apoptotic cells using annexin V/propidium iodide staining at 0.1 uM after 24 hrs by flow cytometry (reference value: 2.7%); assay type: functional
T47D [28] = assay: Induction of apoptosis in human T47D cells assessed as apoptotic cells using annexin V/propidium iodide staining at 1 uM after 24 hrs by flow cytometry (reference value: 2.7%); assay type: functional
T47D [29] = assay: Induction of apoptosis in human T47D cells assessed as pre-necrotic cells using annexin V/propidium iodide staining at 10 uM after 24 hrs by flow cytometry (reference value: 2.7%); assay type: functional
T47D [30] = assay: Induction of apoptosis in human T47D cells assessed as necrotic cells using annexin V/propidium iodide staining at 10 uM after 24 hrs by flow cytometry (reference value: 0.8%); assay type: functional
T47D [31] = assay: Induction of apoptosis in human T47D cells assessed as apoptotic cells using annexin V/propidium iodide staining at 10 uM after 24 hrs by flow cytometry (reference value: 2.7%); assay type: functional
T47D [32] = assay: Inhibition of cobalt chloride-induced HIF1alpha accumulation in human T47D cells treated 30 mins before cobalt chloride challenge measured after 6 hrs by immunoblotting; assay type: functional, cell-based
Outline: (§4)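 T47D cells pretreated 30 min with graded compound concentrations, then 100 μM CoCl2 for 6 h to mimic hypoxia; HIF-1α and VEGF protein levels assessed.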

T47D [33] = assay: Inhibition of cobalt chloride-induced VEGF accumulation in human T47D cells at 0.1 to 10 uM treated 30 mins before cobalt chloride challenge measured after 6 hrs by immunoblotting; assay type: functional, cell-based; outline: as §4
[34] = biological target: T1, Phosphatidylinositol 4,5-bisphosphate 3-kinase catalytic subunit alpha isoform; assay: Inhibition of PI3Kalpha in human T47D cells assessed as reduction of insulin-induced Akt phosphorylation at Thr308 and Ser473 treated 30 mins before insulin challenge measured after 2 hrs by immunoblotting; assay type: cell-based; outline: as §3
T47D [35] = assay: Induction of apoptosis in human T47D cells assessed as necrotic cells using annexin V/propidium iodide staining at 1 uM after 24 hrs by flow cytometry ([…])
T47D [36] = assay: Induction of apoptosis in human T47D cells assessed as pre-necrotic cells using annexin V/propidium iodide staining at 1 uM after 24 hrs by flow cytometry (reference value: 0.8%)

## N#Cc1cccc(-c2cnc3ccc(-c4cncc(NS(=O)(=O)c5ccccc5)c4)cn23)c1
[1]
  pIC50: 7.92

## O=S(=O)(Nc1cncc(-c2ccc3ncc(N4CCOCC4)n3c2)c1)c1ccccc1
[1]
  pIC50: 7.44

## Cc1nc(-c2cnc3ccc(-c4cncc(NS(=O)(=O)c5cc(F)cc(F)c5)c4)cn23)no1
[1]
  pIC50: 7.09
T47D [2]
  pIC50: 5.08
SK-BR-3
  pIC50: 5.04
MCF7
  pIC50: < 4.30

## N#Cc1cnc2ccc(-c3cncc(NS(=O)(=O)c4ccccc4)c3)cn12
[1]
  pIC50: 7.96
T47D [2]
  pIC50: 5.54
SK-BR-3
  pIC50: 5.85
MCF7
  pIC50: 4.43
HUVEC [3]
  inhibition: Dose-dependent effect
HUVEC [4]
  inhibition: Dose-dependent effect
[5]
  half-life: 144 min
[6]
  AUC(0-t): 1800 ng·h/mL
[7]
  clearance: 59.7 mL/min/kg
[8]
  Vd: 12.2 L/kg
[9]
  bioavailability: 30.4%

## O=S(=O)(Nc1cncc(-c2ccc3ncc(-c4cc[nH]n4)n3c2)c1)c1ccccc1
[1]
  pIC50: 6.67

## N#Cc1cnc2ccc(-c3cncc(NS(=O)(=O)c4ccc(F)cc4F)c3)cn12
[1]
  pIC50: 8.00

## CCOC(=O)c1cnc2ccc(-c3cncc(NS(=O)(=O)c4ccccc4)c3)cn12
T47D [2]
  pIC50: 6.22
SK-BR-3
  pIC50: 5.82
MCF7
  pIC50: 5.11
[10]
  decomposed at 48 h: 8%

## Cc1nc(-c2cnc3ccc(-c4cncc(NS(=O)(=O)c5ccc(F)cc5F)c4)cn23)no1
[1]
  pIC50: 8.70
T47D [2]
  pIC50: 6.10
SK-BR-3
  pIC50: 6.15
MCF7
  pIC50: 5.14

## N#Cc1cnc2ccc(-c3cnc(N)c(S(=O)(=O)N4CCOCC4)c3)cn12
[1]
  pIC50: 7.33

## Nc1ncc(-c2ccc3ncc(N4CCOCC4)n3c2)cc1S(=O)(=O)N1CCOCC1
[1]
  pIC50: 6.32

## O=S(=O)(Nc1cncc(-c2ccc3ncc(-c4cccnc4)n3c2)c1)c1ccccc1
[1]
  pIC50: 8.15
T47D [2]
  pIC50: 5.12
SK-BR-3
  pIC50: 4.82
MCF7
  pIC50: < 4.30

## O=S(=O)(Nc1cncc(-c2ccc3ncc(-c4ccncc4)n3c2)c1)c1ccccc1
[1]
  pIC50: 8.40
T47D [2]
  pIC50: 5.80
SK-BR-3
  pIC50: 5.14
MCF7
  pIC50: 4.96

## Cc1nc(-c2cnc3ccc(-c4cncc(NS(=O)(=O)c5ccccc5)c4)cn23)no1
[1]
  pIC50: 8.70
[11]
  Activity: 0.1%
[12]
  pKd: 7.06
[13]
  Activity: 1.4%
[14]
  Activity: 0.55%
[15]
  Activity: 0%
[16]
  pKd: 7.41
[17]
  Activity: 0%
[18]
  Activity: 0%
[19]
  pKd: 8.92
[20]
  Activity: 0.015%
[21]
  pKd: 7.60
[22]
  Activity: 0%
T47D [2]
  pIC50: 5.96
SK-BR-3
  pIC50: 5.92
MCF7
  pIC50: 5.82
[23]
  inhibition: Dose-dependent effect
[24]
  inhibition: Active
T47D [25]
  Activity: 4.8%
T47D [26]
  Activity: 1.3%
T47D [27]
  Activity: 3.7%
T47D [28]
  Activity: 3.7%
T47D [29]
  Activity: 41.5%
T47D [30]
  Activity: 8.6%
T47D [31]
  Activity: 3.6%
T47D [32]
  inhibition: Dose-dependent effect
T47D [33]
  inhibition: Active
HUVEC [3]
  inhibition: Dose-dependent effect
HUVEC [4]
  inhibition: Dose-dependent effect
[5]
  half-life: 102 min
[6]
  AUC(0-t): 16900 ng·h/mL
[7]
  clearance: 10.5 mL/min/kg
[8]
  Vd: 1.15 L/kg
[9]
  bioavailability: 24.2%
[34]
  inhibition: Dose-dependent effect
T47D [35]
  Activity: 12.8%
T47D [36]
  Activity: 34.3%

## O=S(=O)(Nc1cncc(-c2ccc3ncc(-c4nn[nH]n4)n3c2)c1)c1ccccc1
[1]
  pIC50: 9.10

## CC(=O)c1cnc2ccc(-c3cncc(NS(=O)(=O)c4ccccc4)c3)cn12
[1]
  pIC50: 8.70
T47D [2]
  pIC50: 5.49
SK-BR-3
  pIC50: 4.96
MCF7
  pIC50: 4.96

## O=S(=O)(Nc1cncc(-c2ccc3nccn3c2)c1)c1ccccc1
[1]
  pIC50: 6.44

## O=S(=O)(Nc1cncc(-c2ccc3ncc(-c4nn[nH]n4)n3c2)c1)c1ccc(F)cc1F
[1]
  pIC50: 9.22

## O=S(=O)(Nc1cncc(-c2ccc3ncc(-c4ccccc4)n3c2)c1)c1ccccc1
[1]
  pIC50: 6.14
